From ChEMBL document CHEMBL1938370, “Structure-activity relationship studies of sulfonylpiperazine analogues as novel negative allosteric modulators of human neuronal nicotinic receptors” (J Med Chem, 2011) come the findings set out here.

Molecules are shown by their SMILES. Activity calls are given as the source filed them. The rule behind the calls is not given here.

The target in experiment [1] is T1, Neuronal acetylcholine receptor; alpha3/beta4 (Homo sapiens, UniProt P30926+P32297). Briefly: Negative allosteric modulation of human nAChR alpha3beta4 expressed in HEK ts201 cells assessed as decrease in epibatidine-induced calcium mobilization up to 100 uM measured every 1.5 sec by fluorescence analysis. It counts as cell-based. In short, it runs like this:
(§1)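 HEK ts201 cells stably expressing human α4β2 or α3β4 nAChRs were plated on poly-L-ornithine-coated wells at 2.0–2.3 × 10^5 cells/well and used ~24 h later. They were washed with HEPES-buffered Krebs and loaded with 50% Calcium 5 NW dye for 1 h at 24 °C in the dark. Test compound was given at 6 concentrations across 0.1–100 µM, with final DMSO 1% at the top concentration. The agonist was 1 µM epibatidine, and fluorescence (ex 485/em 525 nm) was read every ~1.5 s.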
(In general: Calcium flux is commonly read through the fluorescence of an indicator in the cells.)

For experiment [2], the target named is T2, Neuronal acetylcholine receptor; alpha4/beta2 (Homo sapiens, UniProt P17787+P43681). In words: Negative allosteric modulation of human nAChR alpha4beta2 expressed in HEK ts201 cells assessed as decrease in epibatidine-induced calcium mobilization up to 100 uM measured every 1.5 sec by fluorescence analysis. It is filed as cell-based. In short, it runs like this: as §1

In experiment [3] the target is T2, Neuronal acetylcholine receptor; alpha4/beta2. Briefly: Agonist activity at human nAChR alpha4beta2 expressed in HEK ts201 cells assessed as increase in calcium mobilization at 30 uM measured every 1.5 sec by fluorescence analysis. It counts as functional, cell-based.
Experiment [4] concerns the target T1, Neuronal acetylcholine receptor; alpha3/beta4. Briefly: Agonist activity at human nAChR alpha3beta4 expressed in HEK ts201 cells assessed as increase in calcium mobilization at 30 uM measured every 1.5 sec by fluorescence analysis. It is filed as functional, cell-based.
The target of experiment [5] is T2, Neuronal acetylcholine receptor; alpha4/beta2. In words: Relative selectivity, ratio of IC50 for human nAChR alpha3beta4 expressed in HEK ts201 cells to IC50 for human nAChR alpha4beta2 expressed in HEK ts201 cells. It counts as cell-based.
In experiment [6] the target is T1, Neuronal acetylcholine receptor; alpha3/beta4. Briefly: Negative allosteric modulation of human nAChR alpha3beta4 expressed in HEK ts201 cells assessed as inhibition of epibatidine-induced calcium mobilization measured every 1.5 sec by fluorescence analysis. It is filed as cell-based. In short, it runs like this:
as §1

The target of experiment [7] is T2, Neuronal acetylcholine receptor; alpha4/beta2. In words: Negative allosteric modulation of human nAChR alpha4beta2 expressed in HEK ts201 cells assessed as inhibition of epibatidine-induced calcium mobilization measured every 1.5 sec by fluorescence analysis. It is filed as cell-based. A digest of the protocol: as §1
For experiment [8], the target named is T1, Neuronal acetylcholine receptor; alpha3/beta4. Briefly: Negative allosteric modulation of human nAChR alpha3beta4 expressed in HEK ts201 cells assessed as inhibition of epibatidine-induced calcium mobilization at 0.1 to 100 uM measured every 1.5 sec by fluorescence analysis. It is filed as cell-based. In short, it runs like this:
as §1

Experiment [9] has as its target T2, Neuronal acetylcholine receptor; alpha4/beta2. In words: Negative allosteric modulation of human nAChR alpha4beta2 expressed in HEK ts201 cells assessed as inhibition of epibatidine-induced calcium mobilization at 0.1 to 100 uM measured every 1.5 sec by fluorescence analysis. It is filed as cell-based. A digest of the protocol: as §1
The target is the same in experiment [10]. Briefly: Noncompetitive inhibition of human nAChR alpha4beta2 expressed in HEK ts201 cells assessed as inhibition of epibatidine-induced calcium mobilization at 30 uM measured every 1.5 sec by fluorescence analysis. It counts as cell-based. A digest of the protocol: (§2)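 Epibatidine concentration-response curves were run with and without 30 µM modulator in HEK ts201 cells expressing human α4β2 or α3β4 nAChRs. Cells were loaded with Calcium 5 NW dye for 1 h at 24 °C in HEPES-buffered Krebs, and fluorescence (ex 485/em 525 nm) was monitored every ~1.5 s.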

Experiment [11] has as its target T1, Neuronal acetylcholine receptor; alpha3/beta4. Briefly: Noncompetitive inhibition of human nAChR alpha3beta4 expressed in HEK ts201 cells assessed as inhibition of epibatidine-induced calcium mobilization at 30 uM measured every 1.5 sec by fluorescence analysis. It is filed as cell-based. In short, it runs like this:
as §2

What is called IC50 is the point on the concentration scale where inhibition reaches its midpoint.

T1 sequence (P30926 whole entry): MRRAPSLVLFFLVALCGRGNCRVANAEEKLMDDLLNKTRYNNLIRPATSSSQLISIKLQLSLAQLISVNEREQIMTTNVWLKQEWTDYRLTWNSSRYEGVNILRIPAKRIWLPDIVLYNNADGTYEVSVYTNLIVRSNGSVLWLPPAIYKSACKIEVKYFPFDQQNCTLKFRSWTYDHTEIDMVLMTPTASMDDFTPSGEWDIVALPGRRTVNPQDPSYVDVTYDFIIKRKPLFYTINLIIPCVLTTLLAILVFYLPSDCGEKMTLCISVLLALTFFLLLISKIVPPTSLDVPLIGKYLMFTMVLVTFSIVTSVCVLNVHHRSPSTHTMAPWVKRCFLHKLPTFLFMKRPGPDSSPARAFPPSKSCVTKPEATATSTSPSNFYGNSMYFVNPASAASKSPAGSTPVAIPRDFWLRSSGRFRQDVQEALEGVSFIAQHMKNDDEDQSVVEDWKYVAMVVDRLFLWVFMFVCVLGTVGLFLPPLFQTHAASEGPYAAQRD
T1 sequence (P32297 whole entry): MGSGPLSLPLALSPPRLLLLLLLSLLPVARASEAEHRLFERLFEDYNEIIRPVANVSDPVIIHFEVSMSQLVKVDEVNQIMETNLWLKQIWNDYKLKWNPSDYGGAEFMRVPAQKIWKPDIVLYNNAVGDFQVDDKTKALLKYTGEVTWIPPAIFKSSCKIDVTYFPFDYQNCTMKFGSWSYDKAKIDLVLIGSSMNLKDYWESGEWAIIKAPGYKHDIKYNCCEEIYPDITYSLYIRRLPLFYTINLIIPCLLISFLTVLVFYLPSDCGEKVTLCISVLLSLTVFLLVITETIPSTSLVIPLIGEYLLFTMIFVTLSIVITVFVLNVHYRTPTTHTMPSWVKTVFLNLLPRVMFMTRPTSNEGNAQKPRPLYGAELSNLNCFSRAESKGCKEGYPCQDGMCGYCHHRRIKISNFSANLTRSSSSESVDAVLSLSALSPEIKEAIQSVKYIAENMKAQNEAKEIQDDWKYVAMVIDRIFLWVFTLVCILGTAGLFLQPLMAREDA
T2 sequence (P17787 whole entry): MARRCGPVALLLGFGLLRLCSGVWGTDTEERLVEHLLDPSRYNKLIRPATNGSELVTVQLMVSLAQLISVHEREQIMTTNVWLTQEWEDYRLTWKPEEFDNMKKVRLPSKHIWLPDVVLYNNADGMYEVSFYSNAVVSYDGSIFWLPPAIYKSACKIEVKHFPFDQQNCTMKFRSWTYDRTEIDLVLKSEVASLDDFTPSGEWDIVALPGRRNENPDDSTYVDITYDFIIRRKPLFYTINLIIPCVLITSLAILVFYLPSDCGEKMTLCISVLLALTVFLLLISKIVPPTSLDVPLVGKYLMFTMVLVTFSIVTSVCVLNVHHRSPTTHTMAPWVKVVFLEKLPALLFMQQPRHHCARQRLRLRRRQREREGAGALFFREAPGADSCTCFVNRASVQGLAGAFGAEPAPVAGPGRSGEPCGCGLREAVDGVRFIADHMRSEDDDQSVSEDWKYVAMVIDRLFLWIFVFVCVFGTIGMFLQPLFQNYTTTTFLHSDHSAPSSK
T2 sequence (P43681 whole entry): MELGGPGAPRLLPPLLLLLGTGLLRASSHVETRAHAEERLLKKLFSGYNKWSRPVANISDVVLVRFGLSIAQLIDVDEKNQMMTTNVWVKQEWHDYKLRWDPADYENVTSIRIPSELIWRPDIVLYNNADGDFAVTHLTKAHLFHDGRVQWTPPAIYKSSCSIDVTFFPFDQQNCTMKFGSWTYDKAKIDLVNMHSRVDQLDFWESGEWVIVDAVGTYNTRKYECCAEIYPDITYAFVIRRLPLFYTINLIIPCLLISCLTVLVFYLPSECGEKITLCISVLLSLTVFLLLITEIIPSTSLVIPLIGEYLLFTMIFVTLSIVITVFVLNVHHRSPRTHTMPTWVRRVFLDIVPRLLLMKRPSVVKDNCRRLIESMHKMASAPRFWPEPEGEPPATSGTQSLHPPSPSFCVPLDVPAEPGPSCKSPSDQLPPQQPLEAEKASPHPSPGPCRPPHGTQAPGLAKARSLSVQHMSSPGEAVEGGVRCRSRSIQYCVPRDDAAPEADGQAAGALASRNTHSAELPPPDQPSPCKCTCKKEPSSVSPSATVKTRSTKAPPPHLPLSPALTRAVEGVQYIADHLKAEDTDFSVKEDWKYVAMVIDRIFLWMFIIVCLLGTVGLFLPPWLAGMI

As to `O=C(CN1CCN(S(=O)(=O)c2ccccc2F)CC1)Nc1ccn[nH]1`, the IC50 in experiment [1] and in experiment [2] was > 100 µM in each case.

On to `O=C(CN1CCN(S(=O)(=O)c2ccc(F)cc2)CC1)Nc1ccc(F)cc1`, for which the result in experiment [3] and in [4] was inactive.

Take `O=C(CN1CCN(S(=O)(=O)c2cccnc2)CC1)Nc1cc[nH]n1`: the result in experiment [3] and in [4] was inactive.

Consider `COc1ccc(NC(=O)CN2CCN(S(=O)(=O)c3ccccc3F)CC2)cc1`, for which, in experiment [5], the Ratio IC50 turned out to be 1.1. Also, the outcome in [3] and in [4] was inactive. Besides, the IC50 in [6] came to 19.1 µM; in [7], 17.1 µM.

For `O=C(CN1CCN(S(=O)(=O)c2ccccc2F)CC1)Nc1ccc(C(=O)O)cc1`, the outcome in experiment [3] and in experiment [4] was inactive. The IC50 in experiment [1] and in experiment [2] was > 100 µM in each case.

On to `O=C(CN1CCN(S(=O)(=O)c2ccc(F)cc2)CC1)Nc1cc[nH]n1`, for which the result in experiment [3] and in experiment [4] was inactive.

For `COc1ccc(NC(=O)CN2CCN(S(=O)(=O)c3cccnc3)CC2)cc1`, the outcome in experiment [3] and in experiment [4] was inactive. Further, the IC50 in experiment [6] was 95 µM; in [2], > 100 µM.

As to `O=C(CN1CCN(S(=O)(=O)c2ccc(F)cc2)CC1)Nc1ccccc1`, the result in [3] and in experiment [4] was inactive.

Take `COc1ccc(NC(=O)CN2CCN(S(=O)(=O)c3ccc(F)cc3)CC2)cc1`: the outcome in experiment [3] and in experiment [4] was inactive.

As for `O=C(CN1CCN(S(=O)(=O)c2cccnc2)CC1)Nc1ccn[nH]1`, the half-maximal inhibitory concentration (IC50) in [1] was > 100 µM; in experiment [7], 83 µM.

On to `O=S(=O)(c1ccc(F)cc1)N1CCNCC1`, for which the result in experiment [8] and in experiment [9] was inactive.

In the case of `COC(=O)c1ccc(NC(=O)CN2CCN(S(=O)(=O)c3ccccc3F)CC2)cc1`, the outcome in experiment [3] and in experiment [4] was inactive. The values for the IC50 in experiment [6] and in experiment [7] were 11.2 µM and 12.4 µM, respectively.

In the case of `O=C(CN1CCN(S(=O)(=O)c2ccccc2F)CC1)Nc1ccc(F)cc1`, the result in [3] and in [4] was inactive. The IC50 amounted to 13.6 µM in experiment [6] and 8 µM in [7].

In the case of `O=C(CN1CCN(S(=O)(=O)c2ccccc2F)CC1)Nc1cc[nH]n1`, the outcome in experiment [3] and in experiment [4] was inactive.

In the case of `O=C(CN1CCN(S(=O)(=O)c2ccccc2F)CC1)Nc1ccccc1F`, the Ratio IC50 in experiment [5] stood at 12. In addition, the result in experiment [3] and in experiment [4] was inactive.

With `COc1ccc(S(=O)(=O)N2CCN(CC(=O)Nc3ccccc3F)CC2)cc1`, the outcome in [3] and in [4] was inactive. In addition, the half-inhibitory concentration (IC50) was determined as 15.4 µM in experiment [6] and 13.4 µM in experiment [7].

Consider `COc1ccc(S(=O)(=O)N2CCN(CC(=O)Nc3ccc(F)cc3)CC2)cc1`, for which the result in experiment [3] and in experiment [4] was inactive. Also, the IC50 in experiment [6] stood at 17.1 µM; in experiment [7] it was 23.6 µM.

For the compound `O=C(CN1CCN(S(=O)(=O)c2ccccc2F)CC1)Oc1ccccc1-c1ccccc1`, the outcome in experiment [3] and in experiment [4] was inactive. For the same compound, the 50% inhibitory concentration (IC50) worked out at 23.5 µM in experiment [6] and 20.9 µM in [7].

As to `O=C(CN1CCN(S(=O)(=O)c2cccnc2)CC1)Nc1ccccc1F`, the result in experiment [3] and in experiment [4] was inactive. Moreover, the half-maximal inhibitory concentration (IC50) in [6] was 49.6 µM; in [7] it was 20.3 µM.

On to `O=C(CN1CCN(S(=O)(=O)c2ccc(F)cc2)CC1)Oc1ccccc1-c1ccccc1`, for which the result in experiment [3] and in [4] was inactive. For the same compound, the half-maximal inhibitory concentration (IC50) came to 23.8 µM in [6] and 12.2 µM in [7].

`O=C(CN1CCN(S(=O)(=O)c2ccccc2)CC1)Nc1ccccc1`: the result in experiment [3] and in [4] was inactive. The IC50 in [6] stood at 16.4 µM; in [7] it was 9.6 µM.

In the case of `O=C(CN1CCN(S(=O)(=O)c2ccc(F)cc2)CC1)Nc1ccccc1F`, the result in experiment [3] and in experiment [4] was inactive. In addition, the inhibition entry in experiment [10] and in experiment [11] was “Active” each time.

As for `O=C(CN1CCN(S(=O)(=O)c2ccccc2)CC1)Nc1ccccc1F`, the result in experiment [3] and in experiment [4] was inactive. Besides, the 50% inhibitory concentration (IC50) worked out at 4.6 µM in experiment [6] and 4.1 µM in experiment [7].

As to `O=C(CN1CCN(S(=O)(=O)c2ccc(F)cc2)CC1)Nc1ccc2[nH]ncc2c1`, the result in experiment [3] and in [4] was inactive.
